This note sets out measurements from ChEMBL document CHEMBL3421551, “Puupehenol, a potent antioxidant antimicrobial meroterpenoid from a Hawaiian deep-water Dactylospongia sp. sponge” (J Nat Prod, 2015).

Active and inactive are the calls of the source. The rule behind the calls is not given here.

Data set [1] in a line: Antioxidant activity assessed as ferric reducing antioxidant power at 1 mg/ml by FRAP assay. The data set is classed as physicochemical. The method, boiled down: (§1)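 Working reagent was 300 mM acetate buffer (pH 3.6), 10 mM TPTZ in 40 mM HCl and 20 mM FeCl3·6H2O mixed 10:1:1 and warmed to 37 °C. A blank read at 595 nm was taken, then sample was added. After 8 min at room temperature, absorbance was read at 595 nm, in triplicate. FRAP values (μM) came from an FeSO4 standard curve (50–1000 μM) run on each plate.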

Data set [2] has as its system Bacillus cereus. Description: Antimicrobial activity against Bacillus cereus at 10 ug/disc by disc diffusion assay. The following applies: read-out: IZ. It is filed as functional. A general note: A growth-free zone around the sample is the usual read-out of agar diffusion tests.
The test system of data set [3] is Escherichia coli. Put plainly: Antimicrobial activity against Escherichia coli at 10 ug/disc by disc diffusion assay. It is filed as functional. The following applies: for zone of inhibition at 10 µg/disc: read-out: IZ. In outline: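 Disc diffusion assay, tested alongside S. aureus, B. cereus and P. aeruginosa. Discs loaded at 10 μg each, with a methanol disc as the negative control.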

Data set [4] relates to Pseudomonas aeruginosa. Description: Antimicrobial activity against Pseudomonas aeruginosa at 10 ug/disc by disc diffusion assay. The data set is classed as functional, organism-based.
Data set [5] deals with Staphylococcus aureus. Put plainly: Antimicrobial activity against Staphylococcus aureus at 10 ug/disc by disc diffusion assay. The data set is classed as functional. The following applies: read-out: IZ.
Data set [6] in a line: Antioxidant activity assessed as ferric reducing antioxidant power at 0.1 mg/ml by FRAP assay. It is filed as physicochemical. The method, boiled down:
as §1

As for `CC1(C)CCC[C@]2(C)[C@H]3[C@H](O)c4cc(O)c(O)cc4O[C@@]3(C)CC[C@@H]12` (relative stereo), in data set [1], the Activity amounted to 2500 µM. Besides, the zone of inhibition at 10 µg/disc in data set [2] was 3 mm; in data set [5], 4 mm. The “inhibition zone (IZ)” value in data set [3] and in data set [4] was “inactive” throughout.
Consider `CC1(C)S[C@@H]2[C@H](NC(=O)[C@H](N)c3ccccc3)C(=O)N2[C@H]1C(=O)O` [AMPICILLIN], for which the zone of inhibition at 10 µg/disc in data set [2] turned out to be 9 mm; in data set [3], 20 mm; in data set [5], 31 mm. Further, the “inhibition zone (IZ)” value in data set [4] is “inactive”.
As to `O=C1O[C@H]([C@@H](O)CO)C(O)=C1O` [ASCORBIC ACID], the Activity in data set [6] is 870 µM.
On to `CO` [METHYL ALCOHOL], for which the Activity in data set [1] worked out at 4.7 µM. Also, the zone of inhibition at 10 µg/disc in data set [2], in data set [3] and in data set [5] was 0 mm each time. For the same compound, the “inhibition zone (IZ)” value in data set [4] was “inactive”.
For the compound `CC1(C)CCC[C@]2(C)[C@H]3C=C4C=C(O)C(=O)C=C4O[C@@]3(C)CC[C@@H]12` [PUUPEHENONE], in data set [1], the Activity worked out at 2600 µM. Also, the zone of inhibition at 10 µg/disc worked out at 3 mm in data set [2] and 4 mm in data set [5]. Further, the “inhibition zone (IZ)” value in data set [3] and in data set [4] was “inactive” each time.
